TAAR1 agonist: human TAAR1 agonists, primary screen, Fluo-8 calcium fluorescence, CHO RD-HGA16 cells. vehicle wells 0%, saturating PEA agonist 100%. Trace amine-associated receptor 1 (Homo sapiens), Q96RJ0. 0.99% of 360,000 active. activation, % at 3 µM;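 active = activation above the mean activation of all test compounds in the run plus 3 SD, cut at about 38% in these data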
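System: CHO-derived RD-HGA16 cells with stable Gα16 and human TAAR1 / Times: 17-24 h plating, Fluo-8 75 min 37 °C, 30 min RT / Technique: calcium-sensitive Fluo-8 signal, excitation 470-495, emission 515-575 nm / Measure: % activation relative to PEA EC100 response / Benchmarks: DMSO and PEA EC100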
OX1R antag-1: antagonists of human orexin 1 receptor (OX1R). OX1R-expressing cells, FRET antagonist read-out. 1.8% of 330,000 active. Orexin/Hypocretin receptor type 1 (Homo sapiens), O43613. AID 485270, 2010. inhibition, % at 6.6 µM; in the data active = inhibition mostly above about 38%, no sharp cut-off; inactive = mostly below about 40%;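 also: 0% = agonist challenge alone and 100% = reference antagonist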
Target sequence (O43613 whole entry, looked up): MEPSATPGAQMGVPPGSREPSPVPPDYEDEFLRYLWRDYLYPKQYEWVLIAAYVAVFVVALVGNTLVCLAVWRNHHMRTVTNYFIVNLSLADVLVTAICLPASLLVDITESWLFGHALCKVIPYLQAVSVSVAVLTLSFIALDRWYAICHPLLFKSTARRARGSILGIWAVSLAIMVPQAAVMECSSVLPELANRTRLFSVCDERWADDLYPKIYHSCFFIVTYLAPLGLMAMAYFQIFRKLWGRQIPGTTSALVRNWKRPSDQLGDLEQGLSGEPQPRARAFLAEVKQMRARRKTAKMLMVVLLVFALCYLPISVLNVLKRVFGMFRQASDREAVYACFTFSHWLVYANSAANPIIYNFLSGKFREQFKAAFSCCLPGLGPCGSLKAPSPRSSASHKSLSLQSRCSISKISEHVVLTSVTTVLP
TAAR1 antagonist: human TAAR1 antagonists, primary screen, Fluo-8 calcium fluorescence, CHO RD-HGA16 cells | antagonist | 1.5% of 360,000 active | inhibition, % at 3 µM | AID 624466, 2012 | Trace amine-associated receptor 1 (Homo sapiens), Q96RJ0;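 active = inhibition above a per-plate cutoff, the mean inhibition of test compounds on that plate plus 3 SD, cut at about 49% in these data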;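 also: 0% = DMSO plus EC80 beta-PEA response and 100% = DMSO alone without agonist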
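Test system – hTAAR1-expressing CHO RD-HGA16 cells, Gα16-coupled · Reagent – β-PEA at EC80 concentration, post-compound challenge · Compound dosing – 3 µM, single point · Timing – 140 s kinetic read after compound, 140 s after agonist · Detection – Fluo-8 intracellular calcium dye fluorescence, real-time kinetic reads · Control set – DMSO and EC80 PEA controls · Repeats – n of 1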
OX1R antag-2: OX1R (HCRTR1) antagonists, primary screen, fluorescence, CHO/OX1R cells, Fluo-8 calcium, orexin A; Fluo-8 calcium fluorescence; AID 434989, 2010; Orexin/Hypocretin receptor type 1 (Homo sapiens), O43613; 0.43% of 330,000 active; inhibition, % at 5 µM;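 active = inhibition above its plate's threshold, mean inhibition of all tested compounds on the plate plus 3 SD, cut at about 37% in these data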;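 also: 0% = orexin A challenge wells and 100% = SB-334867-A antagonist wells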
CHO parental Ca: ATP-evoked calcium signal inhibitors, parental CHO, primary screen, counter-screen for OX1R antagonist project, cell-based, fluorescence, Fluo-8 calcium dye | parental CHO-K1, ATP-induced calcium, Fluo-8 fluorescence | inhibition, % at 5.6 µM | 0.63% of 330,000 active;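 active = inhibition above that plate's mean sample inhibition plus 3 SD, cut at about 26% in these data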;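 also: 0% = ATP-challenged DMSO wells and 100% = DMSO wells without ATP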
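Material: parental CHO cells / Compound: single nominal dose of 5.6 µM per compound / Signal: Fluo-8 fluorescence / Replicates: singlicate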
GalR3 antagonist: GalR3 antagonists in HEK293 cells, primary screen, cell-based, fluorescence readout. Galanin receptor type 3 (Homo sapiens), O60755. HEK293 GalR3-CNG cAMP membrane potential fluorescence; galR3 body fused to GalR1 C-terminus. inhibition, % at 3 µM. 0.44% of 360,000 active. AID 651719, 2012;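 active = inhibition above the screen-wide average plus 3 SD, cut at about 13% in these data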;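 also: forskolin and galanin both at EC90 stimulate the cells; cAMP rise reported by CNG channel membrane potential dye signal; 0% = forskolin plus galanin with DMSO and 100% = forskolin alone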
Target sequence (O60755 1-299 limits assumed): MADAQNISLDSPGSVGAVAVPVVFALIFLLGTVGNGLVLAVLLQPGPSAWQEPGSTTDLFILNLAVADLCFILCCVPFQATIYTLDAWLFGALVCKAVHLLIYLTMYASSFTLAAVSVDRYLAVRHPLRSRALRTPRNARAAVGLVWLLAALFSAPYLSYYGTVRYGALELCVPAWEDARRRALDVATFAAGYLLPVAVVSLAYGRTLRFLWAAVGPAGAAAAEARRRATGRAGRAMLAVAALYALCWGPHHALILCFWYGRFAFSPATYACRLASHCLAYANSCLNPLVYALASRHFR
* marks the source's active call; other numbers are inactive results; nt = no result given. Only some compounds are listed: those with a hit (about 4.3% of all), similar ones and a draw of the others.

SMILES | TAAR1 agonist | OX1R antag-1 | TAAR1 antagonist | OX1R antag-2 | CHO parental Ca | GalR3 antagonist
O=C1NC[C@@H](CCCCN2CCN(CC3CCCCC3)C(=O)C2=O)N(CC2CCCCC2)C1=O | 3 | nt | -3 | nt | nt | -7
CC(N)C(=O)NC(CO)C(O)C(N)C=O (stereo not drawn) | 0 | nt | 5 | nt | nt | -4
CC1CCc2nc(NC(=O)C3COc4ccccc4O3)sc2C1 (stereo not drawn) | 0 | 39* | -20 | -32 | -21 | nt
COc1cccc(Nc2c([N+](=O)[O-])cncc2[N+](=O)[O-])c1 | 12 | 76* | -19 | -10 | -7 | -12
O=C(CCN1C(=O)S/C(=C\c2ccccc2)C1=O)N1CCOCC1 | 4 | 56* | -14 | -8 | -8 | 2
COc1ccc(-c2cc(C(=O)OCC(=O)Nc3ccc4c(c3)OCO4)c3ccccc3n2)cc1 | 1 | 65* | 39 | -8 | -10 | 1
COc1ccc(OC)c(C(O)c2ncc(-c3cccc4ccccc34)[nH]2)c1 (stereo not drawn) | 4 | nt | 7 | nt | nt | -8
COc1ccccc1N(C(C)=O)C1=C(Cl)C(=O)c2ccccc2C1=O | 15 | nt | 57* | nt | nt | -6
COc1ccccc1CNS(=O)(=O)c1ccc(-c2cc(C)no2)cc1 | 1 | 66* | 12 | 12 | -5 | -1
O=C(CNC(=O)c1ccccc1)N/N=C/c1ccc([N+](=O)[O-])s1 | 1 | 47* | -17 | -11 | -10 | -4
O=C(O)C1=CC[C@@H](c2ccc(Cl)cc2)N(S(=O)(=O)c2ccc(Cl)cc2)[C@H]1c1cccc(Cl)c1 | 6 | 85* | 64* | 37 | 78* | -3
CC(C1CC2CCC1C2)n1c(COc2ccccc2F)nnc1SCC(N)=O (stereo not drawn) | 24 | 10 | 11 | -32 | -9 | -2
CCC(NC(=O)c1cc(COc2ccc(F)cc2Cl)on1)c1ccncc1 (stereo not drawn) | 43* | nt | 24 | nt | nt | 0
CCCCN(CCCC)Cc1ccc(C(=O)NNC(=O)Nc2ccccc2)o1 | 7 | 13 | -9 | -19 | 8 | -5
COC(=O)[C@]12CCCCC=C1N(Cc1ccccc1)C(=O)[C@H](CC(=O)NCC1CCCCC1)C2 | 4 | nt | 20 | nt | nt | -7
COc1ccc(-c2cc(C(=O)N(C)Cc3nc4ccccc4c(=O)[nH]3)c3ccccc3n2)cc1OC | 11 | 13 | 59* | 23 | -17 | -10
CCc1ccc(-c2cnc3nc[nH]c(=O)c3n2)cc1 | -2 | 43* | -2 | -9 | -10 | -4
COc1cc(-c2cccc([C@H]3[C@@H]4C=CC[C@@H](C)[C@@H]4C(=O)N3Cc3ccccc3)c2)cc(OC)c1OC | 1 | 18 | -8 | -5 | -25 | -6
O=C(Nc1cccc(S(=O)(=O)N2CCCCC2)c1)c1ccc([N+](=O)[O-])o1 | 6 | 28 | -8 | -24 | -10 | 2
O=C(NCc1ccco1)c1cccc2c1C(=O)c1ccc(N3CCCC3)cc1S2(=O)=O | 23 | 37 | 53* | -7 | -7 | 3
O=C1/C(=C/c2cccc(Br)c2)SC(=S)N1CCC(=O)N(CCO)c1ccccc1 | 7 | 0 | 9 | -19 | 39* | -11
COCc1[nH]nc2c1C(c1cccc(C(F)(F)F)c1)N(c1ccccc1)C2=O (stereo not drawn) | -1 | nt | -27 | nt | nt | -7
COc1ccc(S(=O)(=O)N2CCC[C@@H]2C(=O)N2CCC[C@H]2C(=O)NCc2ccncc2)cc1C | 4 | nt | -19 | nt | nt | -5
COC(=O)C1=C(C)N(Cc2ccc(Cl)cc2)C(=S)NC1c1ccc(Br)cc1 (stereo not drawn) | 0 | nt | 6 | nt | nt | -9
Cc1cn([C@@H](CCCCNC(=O)OC(C)(C)C)C(=O)NCCCCCCCCCCC(=O)N2CCN(C(=O)OC(C)(C)C)CC2)nn1 | nt | 61* | nt | 36 | 61* | nt
SMILES | TAAR1 agonist | OX1R antag-1 | TAAR1 antagonist | OX1R antag-2 | CHO parental Ca | GalR3 antagonist
CCOC(=O)c1cc2c(c(-c3cccc(C#Cc4ccc(OC)c(OC)c4)c3)n1)[C@@H](CCO)N(S(=O)C(C)(C)C)C2 (stereo partly drawn) | 4 | nt | 4 | nt | nt | 0
CN(C)Cc1ccccc1 | 2 | nt | -13 | nt | nt | -3
CC(=O)OCC1OC(c2ccccc2)C(OC(C)=O)C(OC(C)=O)C1OC(C)=O (stereo not drawn) | 11 | 1 | 22 | -6 | -16 | -2
O=C1NC(Cc2ccccc2)c2nc3ccccc3c(=O)n2-c2cc3ccccc3cc21 (stereo not drawn) | 6 | nt | 43 | nt | nt | -2
COc1ccc(CN(C)C(=O)/C=C/[C@H]2O[C@@H](n3cnc4c(N)ncnc43)[C@H](O)[C@@H]2O)cc1OC | 1 | nt | -17 | nt | nt | -6
COc1cc2cc(C(=O)NCCc3c[nH]c4ccccc34)c(N)nc2cc1OC | 52* | nt | 70* | nt | nt | -2
CC(=O)Nc1cccc(-c2ccnc3c2CC(C)(C(=O)NCc2ccncc2)O3)c1 (stereo not drawn) | 0 | nt | -10 | nt | nt | -1
Cc1cc(-c2nnc(SCC(=O)Nc3ccccc3C(F)(F)F)o2)c(C)n1-c1ccccc1 | 42* | 11 | 11 | 2 | -5 | -2
COc1cccc(N(CC(=O)NCCSCc2ccco2)S(=O)(=O)c2ccccc2)c1 | 3 | 45* | 31 | 23 | -13 | -5
CCn1nc(C(=O)Nc2ccccc2C)c(Cl)c1Cl | 2 | 19 | -1 | -19 | -7 | -6
CN(C)C=Nc1ccc2nc3c(cc2c1)[nH]c1ccccc13 | 2 | 55* | -3 | 8 | -2 | -7
Cc1ccc(N(C)S(=O)(=O)c2c[nH]c3ccc([N+](=O)[O-])cc23)cc1 | 3 | 8 | 51* | 3 | -8 | -8
Cc1noc(C)c1S(=O)(=O)Nc1ccc2c(c1)C(=O)N([C@H](C)CO)C[C@H](C)[C@@H](CN(C)Cc1ccc(C(=O)O)cc1)O2 | 1 | 10 | 0 | -10 | 11 | -4
CC(=O)N/C(=N/c1nc(C)cc(C)n1)Nc1cccc(C)c1 | 1 | -6 | -4 | -14 | -11 | -7
Cc1cccc(C(=O)OCC(=O)NCc2ccco2)c1 | -1 | 1 | 0 | 1 | 1 | -3
CCOC(=O)c1cccc(S(=O)(=O)N(CCO)Cc2cc3cc(OC)ccc3[nH]c2=O)c1 | nt | 8 | nt | -11 | -17 | nt
CN1CCN(C(=O)c2cn(-c3ccccc3)nc2-c2cccs2)CC1 | 5 | 6 | 15 | -9 | -9 | 8
CC(C)Oc1ccc(CNC(=O)CCC(=O)N2CCSc3ccccc32)cc1 | 2 | 0 | -9 | -12 | -11 | nt
O=[N+]([O-])c1cc(-c2ncccn2)c([N+](=O)[O-])s1 | -3 | 64* | 35 | 20 | 17 | -6
NC(=O)C1CCN(c2nc(-c3ccc(F)cc3)cs2)CC1 | 8 | 57* | 6 | -4 | -6 | -1
CC(C)c1ccc(NC(=O)Nc2nc(C(N)c3ccccc3)cs2)cc1 (stereo not drawn) | 45* | nt | 10 | nt | nt | 3
